# Reference: ChEMBL document CHEMBL5376013, “Design, synthesis and biological evaluation of novel morpholinopyrimidine-5-carbonitrile derivatives as dual PI3K/mTOR inhibitors” (RSC Med Chem, 2024)
# Assays:
# Type in all cases: functional
# Conditions in all cases: read-out: GI
# NCI/ADR-RES = experiment: Antitumor activity against human NCI-ADR-RES cells assessed as growth inhibition at 10 uM relative to control
# Method in brief: (§1)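 After drug addition, plates were incubated 48 h at 37 °C under 5% CO2. Adherent cells were fixed with cold TCA (10% final, 60 min, 4 °C) and suspension cells with 16% final TCA. Staining used 0.4% SRB in 1% acetic acid, solubilized in 10 mM trizma, read at A515. Percent growth was calculated from time-zero, control and treated absorbances.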
# M14 = experiment: Antitumor activity against human M14 cells assessed as growth inhibition at 10 uM relative to control; method in brief: as §1
# EKVX = experiment: Antitumor activity against human EKVX cells assessed as growth inhibition at 10 uM relative to control; method in brief: as §1
# NCI-H226 = experiment: Antitumor activity against human NCI-H226 cells assessed as growth inhibition at 10 uM relative to control; method in brief: as §1
# HOP-62 = experiment: Antitumor activity against human HOP-62 cells assessed as growth inhibition at 10 uM relative to control; method in brief: as §1
# HCT-116 = experiment: Antitumor activity against human HCT-116 cells assessed as growth inhibition at 10 uM relative to control; method in brief: as §1
# KM12 = experiment: Antitumor activity against human KM12 cells assessed as growth inhibition at 10 uM relative to control; method in brief: as §1
# HCC 2998 = experiment: Antitumor activity against human HCC 2998 cells assessed as growth inhibition at 10 uM relative to control; method in brief: as §1
# SNB-75 = experiment: Antitumor activity against human SNB-75 cells assessed as growth inhibition at 10 uM relative to control
# Method in brief: (§2)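 Drug exposure 48 h at 37 °C, 5% CO2. Adherent cells fixed with cold TCA (10% final), suspension cells with TCA (16% final). Stained with 0.4% SRB in 1% acetic acid, dissolved in 10 mM Tris, A515. Growth relative to time-zero and untreated control.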
# A498 = experiment: Antitumor activity against human A498 cells assessed as growth inhibition at 10 uM relative to control; method in brief: as §1
# Hs-578T = experiment: Antitumor activity against human Hs-578T cells assessed as growth inhibition at 10 uM relative to control; method in brief: as §1
# SK-MEL-5 = experiment: Antitumor activity against human SK-MEL-5 cells assessed as growth inhibition at 10 uM relative to control; method in brief: as §2
# SF-268 = experiment: Antitumor activity against human SF-268 cells assessed as growth inhibition at 10 uM relative to control; method in brief: as §1
# HT-29 = experiment: Antitumor activity against human HT-29 cells assessed as growth inhibition at 10 uM relative to control; method in brief: as §1
# NCI-H522 = experiment: Antitumor activity against human NCI-H522 cells assessed as growth inhibition at 10 uM relative to control; method in brief: as §1
# MDA-MB-435 = experiment: Antitumor activity against human MDA-MB-435 cells assessed as growth inhibition at 10 uM relative to control; method in brief: as §1
# HOP-92 = experiment: Antitumor activity against human HOP-92 cells assessed as growth inhibition at 10 uM relative to control; method in brief: as §1
# RXF 393 = experiment: Antitumor activity against human RXF 393 cells assessed as growth inhibition at 10 uM relative to control; method in brief: as §1
# Malme-3M = experiment: Antitumor activity against human Malme-3M cells assessed as growth inhibition at 10 uM relative to control; method in brief: as §1
# SN12C = experiment: Antitumor activity against human SN12C cells assessed as growth inhibition at 10 uM relative to control; method in brief: as §2
# NCI-H322M = experiment: Antitumor activity against human NCI-H322M cells assessed as growth inhibition at 10 uM relative to control; method in brief: as §1
# CAKI-1 = experiment: Antitumor activity against human CAKI-1 cells assessed as growth inhibition at 10 uM relative to control; method in brief: as §1
# NCI-H460 = experiment: Antitumor activity against human NCI-H460 cells assessed as growth inhibition at 10 uM relative to control; method in brief: as §1
# RPMI-8226 = experiment: Antitumor activity against human RPMI-8226 cells assessed as growth inhibition at 10 uM relative to control; method in brief: as §1
# SK-MEL-28 = experiment: Antitumor activity against human SK-MEL-28 cells assessed as growth inhibition at 10 uM relative to control; method in brief: as §2
# IGROV-1 = experiment: Antitumor activity against human IGROV-1 cells assessed as growth inhibition at 10 uM relative to control; method in brief: as §1
# SK-MEL-2 = experiment: Antitumor activity against human SK-MEL-2 cells assessed as growth inhibition at 10 uM relative to control; method in brief: as §1
# 786-0 = experiment: Antitumor activity against human 786-0 cells assessed as growth inhibition at 10 uM relative to control; method in brief: as §1
# SR = experiment: Antitumor activity against human SR cells assessed as growth inhibition at 10 uM relative to control; method in brief: as §2
# UO-31 = experiment: Antitumor activity against human UO-31 cells assessed as growth inhibition at 10 uM relative to control; method in brief: as §2
# T47D = experiment: Antitumor activity against human T47D cells assessed as growth inhibition at 10 uM relative to control; method in brief: as §2
# HL-60 = experiment: Antitumor activity against human HL-60 cells assessed as growth inhibition at 10 uM relative to control; method in brief: as §1
# OVCAR-4 = experiment: Antitumor activity against human OVCAR-4 cells assessed as growth inhibition at 10 uM relative to control; method in brief: as §1
# SNB-19 = experiment: Antitumor activity against human SNB-19 cells assessed as growth inhibition at 10 uM relative to control; method in brief: as §2
# MDA-MB-231 = experiment: Antitumor activity against human MDA-MB-231 cells assessed as growth inhibition at 10 uM relative to control; method in brief: as §1
# SW-620 = experiment: Antitumor activity against human SW-620 cells assessed as growth inhibition at 10 uM relative to control; method in brief: as §2
# SK-OV-3 = experiment: Antitumor activity against human SK-OV-3 cells assessed as growth inhibition at 10 uM relative to control; method in brief: as §2
# SF-539 = experiment: Antitumor activity against human SF-539 cells assessed as growth inhibition at 10 uM relative to control; method in brief: as §1
# SF-295 = experiment: Antitumor activity against human SF-295 cells assessed as growth inhibition at 10 uM relative to control; method in brief: as §1
# COLO 205 = experiment: Antitumor activity against human COLO 205 cells assessed as growth inhibition at 10 uM relative to control; method in brief: as §1
# OVCAR-5 = experiment: Antitumor activity against human OVCAR-5 cells assessed as growth inhibition at 10 uM relative to control; method in brief: as §1
# TK-10 = experiment: Antitumor activity against human TK-10 cells assessed as growth inhibition at 10 uM relative to control; method in brief: as §2
# UACC-257 = experiment: Antitumor activity against human UACC-257 cells assessed as growth inhibition at 10 uM relative to control; method in brief: as §2
# UACC-62 = experiment: Antitumor activity against human UACC-62 cells assessed as growth inhibition at 10 uM relative to control; method in brief: as §2
# U-251 = experiment: Antitumor activity against human U-251 cells assessed as growth inhibition at 10 uM relative to control; method in brief: as §2
# NCI-H23 = experiment: Antitumor activity against human NCI-H23 cells assessed as growth inhibition at 10 uM relative to control; method in brief: as §1
compound,measurement,setting,value
COc1cc(/C=N/Nc2nc(-c3ccc(Cl)cc3)c(C#N)c(N3CCOCC3)n2)cc(OC)c1OC,inhibition of growth at 10 µM,NCI/ADR-RES,59%
same,inhibition of growth at 10 µM,M14,48.8%
same,inhibition of growth at 10 µM,EKVX,53.7%
same,inhibition of growth at 10 µM,NCI-H226,59.1%
same,inhibition of growth at 10 µM,HOP-62,10.2%
same,inhibition of growth at 10 µM,HCT-116,55.4%
same,inhibition of growth at 10 µM,KM12,31.2%
same,inhibition of growth at 10 µM,HCC 2998,< 1%
same,inhibition of growth at 10 µM,SNB-75,48.9%
same,inhibition of growth at 10 µM,A498,33.7%
same,inhibition of growth at 10 µM,Hs-578T,14.4%
same,inhibition of growth at 10 µM,SK-MEL-5,71%
same,inhibition of growth at 10 µM,SF-268,17.6%
same,inhibition of growth at 10 µM,HT-29,69.3%
same,inhibition of growth at 10 µM,NCI-H522,31.4%
same,inhibition of growth at 10 µM,MDA-MB-435,20.1%
same,inhibition of growth at 10 µM,HOP-92,59.1%
same,inhibition of growth at 10 µM,RXF 393,30.5%
same,inhibition of growth at 10 µM,Malme-3M,< 1%
same,inhibition of growth at 10 µM,SN12C,35.4%
same,inhibition of growth at 10 µM,NCI-H322M,16.4%
same,inhibition of growth at 10 µM,CAKI-1,< 1%
same,inhibition of growth at 10 µM,NCI-H460,46.2%
same,inhibition of growth at 10 µM,RPMI-8226,74.6%
same,inhibition of growth at 10 µM,SK-MEL-28,14.2%
same,inhibition of growth at 10 µM,IGROV-1,39.1%
same,inhibition of growth at 10 µM,SK-MEL-2,20.4%
same,inhibition of growth at 10 µM,786-0,28.3%
same,inhibition of growth at 10 µM,SR,85.6%
same,inhibition of growth at 10 µM,UO-31,67%
same,inhibition of growth at 10 µM,T47D,51.8%
same,inhibition of growth at 10 µM,HL-60,40.8%
same,inhibition of growth at 10 µM,OVCAR-4,11.2%
same,inhibition of growth at 10 µM,SNB-19,14.8%
same,inhibition of growth at 10 µM,MDA-MB-231,27.8%
same,inhibition of growth at 10 µM,SW-620,10.3%
same,inhibition of growth at 10 µM,SK-OV-3,< 1%
same,inhibition of growth at 10 µM,SF-539,35.5%
same,inhibition of growth at 10 µM,SF-295,13.8%
same,inhibition of growth at 10 µM,COLO 205,46.6%
same,inhibition of growth at 10 µM,OVCAR-5,27.9%
same,inhibition of growth at 10 µM,TK-10,15.7%
same,inhibition of growth at 10 µM,UACC-257,< 1%
same,inhibition of growth at 10 µM,UACC-62,31.7%
same,inhibition of growth at 10 µM,U-251,43.6%
same,inhibition of growth at 10 µM,NCI-H23,13.3%
